ChEMBL document CHEMBL4602627, “Further exploration of the structure-activity relationship of imidazoquinolines; identification of potent C7-substituted imidazoquinolines” (Bioorg Med Chem Lett, 2020)
Blank lines part the entries; values can stand above or below the molecule they belong to. The source made the active and inactive calls. No cut-off for these calls is given here.

Tests used:
[1] = molecular target: T1, Toll-like receptor 7/8 (Canis lupus familiaris) (UniProt A1XC23+H6BA89); assay: Agonist activity at TLR7/8 in dog PBMC assessed as IL-10 secretion at 20 uM after 29 hrs by ELISA (reference value: 33 +/- 16 pg/ml); type: cell-based
Method in brief: (§1)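 Canine PBMCs (2 × 10^6 cells/mL) were incubated with agonist at 20 µM for 29 h. TNFα, IL-12, IL-6, IL-10, IL-2 and IFNγ in the medium were measured by ELISA, in triplicate. Vehicle was 1% DMSO in water.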

[2] = molecular target: T1, Toll-like receptor 7/8 (Canis lupus familiaris); assay: Agonist activity at TLR7/8 in dog PBMC assessed as maximal increase in IL-12 secretion at 20 uM after 30 to 48 hrs by ELISA; type: cell-based
[3] = molecular target: T1, Toll-like receptor 7/8 (Canis lupus familiaris); assay: Agonist activity at TLR7/8 in dog PBMC assessed as IL-2 secretion at 20 uM after 29 hrs by ELISA (reference value: 47 +/- 20 pg/ml); type: cell-based; method in brief: as §1
[4] = molecular target: T1, Toll-like receptor 7/8 (Canis lupus familiaris); assay: Agonist activity at TLR7/8 in dog PBMC assessed as IFNgamma secretion at 20 uM after 29 hrs by ELISA (reference value: 0.4 +/- 0.7 pg/ml); type: cell-based; method in brief: as §1
[5] = molecular target: T1, Toll-like receptor 7/8 (Canis lupus familiaris); assay: Agonist activity at TLR7/8 in dog PBMC assessed as TNFalpha secretion at 20 uM after 29 hrs by ELISA (reference value: 8 +/- 2 pg/ml); type: cell-based; method in brief: as §1
[6] = Solubility of the compound at >100 uM; type: physicochemical
[7] = molecular target: T1, Toll-like receptor 7/8 (Canis lupus familiaris); assay: Agonist activity at TLR7/8 in dog PBMC assessed as increase in TNFalpha secretion at 20 uM measured over 29 hrs by ELISA
[8] = molecular target: T1, Toll-like receptor 7/8 (Canis lupus familiaris); assay: Agonist activity at TLR7/8 in dog PBMC assessed as IL-6 secretion at 20 uM after 29 hrs by ELISA (reference value: 310 +/- 90 pg/ml); type: cell-based; method in brief: as §1
[9] = molecular target: T1, Toll-like receptor 7/8 (Canis lupus familiaris); assay: Agonist activity at TLR7/8 in dog PBMC assessed as increase in IFN-gamma secretion at 20 uM measured over 29 hrs by ELISA
[10] = molecular target: T1, Toll-like receptor 7/8 (Canis lupus familiaris); assay: Agonist activity at TLR7/8 in dog PBMC assessed as maximal increase in TNFalpha secretion at 20 uM after 30 to 48 hrs by ELISA; type: cell-based
[11] = molecular target: T1, Toll-like receptor 7/8 (Canis lupus familiaris); assay: Agonist activity at TLR7/8 in dog PBMC assessed as IL-12 secretion at 20 uM after 29 hrs by ELISA (reference value: 18 +/- 8 pg/ml); type: cell-based; method in brief: as §1
[12] = molecular target: T1, Toll-like receptor 7/8 (Canis lupus familiaris); assay: Agonist activity at TLR7/8 in dog PBMC assessed as maximal increase in IFN-gamma secretion at 20 uM after 30 to 48 hrs by ELISA; type: cell-based
[13] = molecular target: T1, Toll-like receptor 7/8 (Canis lupus familiaris); assay: Agonist activity at TLR7/8 in dog PBMC assessed as increase in IL-12 secretion at 20 uM measured over 29 hrs by ELISA
[14] = molecular target: T2, Toll-like receptor 7 (Homo sapiens) (UniProt Q9NYK1); assay: Agonist activity at human TLR7 expressed in HEK-Blue cells assessed as induction of NFkappaB activation by measuring increase in SEAP level by SEAP reporter gene-based UV-vis absorbance method relative to resiquimod; type: cell-based
T2 sequence (whole entry): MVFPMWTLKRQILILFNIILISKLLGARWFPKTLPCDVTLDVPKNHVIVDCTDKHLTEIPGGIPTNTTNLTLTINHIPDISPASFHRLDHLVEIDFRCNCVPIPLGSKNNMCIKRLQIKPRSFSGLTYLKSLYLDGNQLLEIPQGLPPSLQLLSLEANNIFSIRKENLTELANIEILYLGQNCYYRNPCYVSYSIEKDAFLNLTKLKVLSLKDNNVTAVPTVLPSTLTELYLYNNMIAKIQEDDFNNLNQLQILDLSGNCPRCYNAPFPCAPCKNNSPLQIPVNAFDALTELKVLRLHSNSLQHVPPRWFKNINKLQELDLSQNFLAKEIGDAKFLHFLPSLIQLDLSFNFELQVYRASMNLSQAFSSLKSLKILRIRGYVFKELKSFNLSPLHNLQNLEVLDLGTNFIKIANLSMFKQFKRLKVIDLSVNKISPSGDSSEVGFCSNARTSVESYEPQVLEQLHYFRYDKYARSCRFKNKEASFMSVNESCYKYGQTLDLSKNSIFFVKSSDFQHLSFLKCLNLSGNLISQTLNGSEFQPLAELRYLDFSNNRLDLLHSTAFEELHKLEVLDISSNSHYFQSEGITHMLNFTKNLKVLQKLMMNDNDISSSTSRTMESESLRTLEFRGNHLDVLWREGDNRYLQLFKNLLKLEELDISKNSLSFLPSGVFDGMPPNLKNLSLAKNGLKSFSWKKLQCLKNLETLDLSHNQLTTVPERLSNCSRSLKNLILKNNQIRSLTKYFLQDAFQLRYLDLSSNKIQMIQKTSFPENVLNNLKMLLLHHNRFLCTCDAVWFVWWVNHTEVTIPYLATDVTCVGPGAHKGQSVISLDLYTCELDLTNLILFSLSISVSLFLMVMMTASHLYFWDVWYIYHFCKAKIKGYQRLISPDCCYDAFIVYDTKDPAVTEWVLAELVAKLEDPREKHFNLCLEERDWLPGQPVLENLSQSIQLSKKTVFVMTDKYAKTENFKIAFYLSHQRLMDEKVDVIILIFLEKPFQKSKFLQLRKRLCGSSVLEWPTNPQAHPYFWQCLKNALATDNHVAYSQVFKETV

[15] = molecular target: T2, Toll-like receptor 7 (Homo sapiens); assay: Agonist activity at human TLR7 expressed in HEK-Blue cells assessed as induction of NFkappaB activation by measuring increase in SEAP level by SEAP reporter gene-based UV-vis absorbance method relative to imiquimod; type: cell-based
[16] = molecular target: T3, Toll-like receptor 8 (Homo sapiens) (UniProt Q9NR97); assay: Agonist activity at human TLR8 expressed in HEK-Blue cells assessed as induction of NFkappaB activation by measuring increase in SEAP level by SEAP reporter gene-based UV-vis absorbance method relative to resiquimod; type: cell-based
T3 sequence (whole entry): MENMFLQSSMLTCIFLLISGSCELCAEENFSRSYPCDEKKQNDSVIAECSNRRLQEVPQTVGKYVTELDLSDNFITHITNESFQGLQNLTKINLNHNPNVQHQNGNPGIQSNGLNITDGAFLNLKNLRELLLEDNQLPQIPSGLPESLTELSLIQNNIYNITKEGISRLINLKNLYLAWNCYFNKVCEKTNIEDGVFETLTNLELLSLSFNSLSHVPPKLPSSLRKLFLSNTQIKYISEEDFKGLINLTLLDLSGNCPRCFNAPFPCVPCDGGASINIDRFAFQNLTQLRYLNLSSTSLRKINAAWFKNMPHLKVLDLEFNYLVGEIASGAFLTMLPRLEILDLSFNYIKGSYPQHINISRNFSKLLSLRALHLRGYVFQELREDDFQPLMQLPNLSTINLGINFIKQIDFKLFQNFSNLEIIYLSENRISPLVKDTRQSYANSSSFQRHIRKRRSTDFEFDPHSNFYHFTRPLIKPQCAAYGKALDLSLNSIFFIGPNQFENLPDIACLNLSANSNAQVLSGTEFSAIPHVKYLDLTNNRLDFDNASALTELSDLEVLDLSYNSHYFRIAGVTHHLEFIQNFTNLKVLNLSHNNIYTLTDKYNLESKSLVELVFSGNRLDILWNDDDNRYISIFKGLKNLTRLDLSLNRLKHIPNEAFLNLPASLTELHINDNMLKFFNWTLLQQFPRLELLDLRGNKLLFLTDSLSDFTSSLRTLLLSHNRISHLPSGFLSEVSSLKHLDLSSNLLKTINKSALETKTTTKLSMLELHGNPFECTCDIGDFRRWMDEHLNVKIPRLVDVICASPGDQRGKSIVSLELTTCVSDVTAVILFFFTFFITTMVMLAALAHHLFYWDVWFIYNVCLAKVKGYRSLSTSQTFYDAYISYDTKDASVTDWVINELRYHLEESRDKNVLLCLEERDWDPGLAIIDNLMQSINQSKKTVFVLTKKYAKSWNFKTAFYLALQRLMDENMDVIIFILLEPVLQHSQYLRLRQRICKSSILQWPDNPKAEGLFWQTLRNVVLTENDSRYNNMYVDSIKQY

Activity [1]: 37 pg/mL | Activity [2]: Active | Activity [3]: 60 pg/mL | Activity [4]: 13 pg/mL | Activity [5]: 10 pg/mL | solubility [6]: Insoluble | Activity [7]: Active | Activity [8]: 350 pg/mL | Activity [9]: Active | Activity [10]: Active | Activity [11]: 920 pg/mL | Activity [12]: Active | Activity [13]: Active
Structure (SMILES): CCCCc1nc2c(N)nc3cc(C#N)ccc3c2n1CC(C)C

Activity [1]: 37 pg/mL | Activity [2]: Active | Activity [3]: 30 pg/mL | Activity [4]: 0 pg/mL | Activity [5]: 49 pg/mL | solubility [6]: Insoluble | Activity [7]: Active | Activity [8]: 500 pg/mL | Activity [10]: Active | Activity [11]: 746 pg/mL | Activity [12]: Active | Activity [13]: Active
Structure (SMILES): CCCCc1nc2c(N)nc3cc(OC)ccc3c2n1CC(C)C

Activity [1]: 7 pg/mL | Activity [2]: Active | fold change (FC) [14]: < 2 | Activity [3]: 55 pg/mL | Activity [4]: 13 pg/mL | fold change (FC) [15]: < 100 | Activity [5]: 22 pg/mL | fold change (FC) [16]: < 4 | solubility [6]: Insoluble | Activity [7]: Active | Activity [8]: 230 pg/mL | Activity [9]: Active | Activity [10]: Active | Activity [11]: 1700 pg/mL | Activity [12]: Active | Activity [13]: Active
Structure (SMILES): CCCCc1nc2c(N)nc3cc(Cl)ccc3c2n1CC(C)(C)O

Activity [1]: 6 pg/mL | Activity [2]: Active | Activity [3]: 57 pg/mL | Activity [4]: 4 pg/mL | Activity [5]: 7 pg/mL | solubility [6]: Insoluble | Activity [8]: 71 pg/mL | Activity [9]: Active | Activity [10]: Active | Activity [11]: 190 pg/mL | Activity [12]: Active | Activity [13]: Active
Structure (SMILES): CCOCc1nc2c(N)nc3cc(C#N)ccc3c2n1CC(C)C

Activity [1]: 14 pg/mL | Activity [2]: Active | Activity [3]: 63 pg/mL | Activity [4]: 7 pg/mL | Activity [5]: 91 pg/mL | solubility [6]: Insoluble | Activity [7]: Active | Activity [8]: 240 pg/mL | Activity [9]: Active | Activity [10]: Active | Activity [11]: 760 pg/mL | Activity [12]: Active | Activity [13]: Active
Structure (SMILES): CCCCc1nc2c(N)nc3cc(Cl)ccc3c2n1CC(C)C

Activity [1]: 20 pg/mL | Activity [2]: Active | Activity [3]: 50 pg/mL | Activity [4]: 5 pg/mL | Activity [5]: 114 pg/mL | solubility [6]: Insoluble | Activity [7]: Active | Activity [8]: 280 pg/mL | Activity [9]: Active | Activity [10]: Active | Activity [11]: 781 pg/mL | Activity [12]: Active | Activity [13]: Active
Structure (SMILES): CCOCc1nc2c(N)nc3cc(Cl)ccc3c2n1CC(C)C

Further lines, the molecule ahead of its results:

Structure (SMILES): CCOCc1nc2c(N)nc3ccccc3c2n1CC(C)(C)O [RESIQUIMOD]
Activity [1]: 21 pg/mL | Activity [2]: Active | Activity [3]: 120 pg/mL | Activity [4]: 26 pg/mL | Activity [5]: 190 pg/mL | solubility [6]: Insoluble | Activity [7]: Active | Activity [8]: 380 pg/mL | Activity [9]: Active | Activity [10]: Active | Activity [11]: 2800 pg/mL | Activity [12]: Active | Activity [13]: Active

Structure (SMILES): CCOCc1nc2c(N)nc3cc(Cl)ccc3c2n1CC(C)(C)O
Activity [1]: 12 pg/mL | Activity [2]: Active | Activity [3]: 76 pg/mL | Activity [4]: 16 pg/mL | Activity [5]: 70 pg/mL | solubility [6]: Insoluble | Activity [7]: Active | Activity [8]: 320 pg/mL | Activity [9]: Active | Activity [10]: Active | Activity [11]: 1900 pg/mL | Activity [12]: Active | Activity [13]: Active

Structure (SMILES): CCCCc1nc2c(N)nc3cc(C#N)ccc3c2n1CC(C)(C)O
Activity [1]: 14 pg/mL | Activity [2]: Active | Activity [3]: 45 pg/mL | Activity [4]: 12 pg/mL | Activity [5]: 44 pg/mL | solubility [6]: Insoluble | Activity [7]: Active | Activity [8]: 290 pg/mL | Activity [9]: Active | Activity [10]: Active | Activity [11]: 418 pg/mL | Activity [12]: Active | Activity [13]: Active

Structure (SMILES): CC(C)Cn1cnc2c(N)nc3ccccc3c21 [IMIQUIMOD]
Activity [1]: 16 pg/mL | Activity [2]: Active | Activity [3]: 85 pg/mL | Activity [4]: 18 pg/mL | Activity [5]: 25 pg/mL | solubility [6]: Insoluble | Activity [7]: Active | Activity [8]: 300 pg/mL | Activity [9]: Active | Activity [10]: Active | Activity [11]: 1200 pg/mL | Activity [12]: Active | Activity [13]: Active

Structure (SMILES): CCOCc1nc2c(N)nc3cc(C#N)ccc3c2n1CC(C)(C)O
Activity [1]: 6 pg/mL | Activity [2]: Active | Activity [3]: 46 pg/mL | Activity [4]: 0.2 pg/mL | Activity [5]: 80 pg/mL | solubility [6]: Insoluble | Activity [7]: Active | Activity [8]: 214 pg/mL | Activity [10]: Active | Activity [11]: 13 pg/mL
